Measurements from ChEMBL document CHEMBL2016445, “Discovery of a novel class of potent and orally bioavailable sphingosine 1-phosphate receptor 1 antagonists” (J Med Chem, 2012).

Columns and labels:
[1] = Metabolic stability of the compound in mouse liver microsomes assessed as compound oxidation measuring disappearance of compound at 15 uM after 30 mins by LC/MS/MS analysis; type: ADME, Microsome; details: read-out: Drug degradation
In short: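 Incubated in duplicate for 30 min at 37 °C: 15 µM compound, 0.15% DMSO, 0.5 mg/mL mouse liver microsomes, 1 mM NADPH, 100 mM potassium phosphate pH 7.4. Stopped with acetonitrile containing 0.1% formic acid. Parent remaining measured by LC/MS/MS; disappearance calculated relative to no-NADPH controls.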

[2] = target: Sphingosine 1-phosphate receptor 2 (Homo sapiens, UniProt O95136); assay: Antagonist activity at S1P2 receptor expressed in HEK293 cells assessed as inhibition of S1P-induced tango beta-arrestin recruitment preincubated for 30 mins prior S1P addition measured after 16 to 18 hrs by luciferase reporter gene assay; type: functional, cell-based
Sequence of Sphingosine 1-phosphate receptor 2 (O95136 whole entry): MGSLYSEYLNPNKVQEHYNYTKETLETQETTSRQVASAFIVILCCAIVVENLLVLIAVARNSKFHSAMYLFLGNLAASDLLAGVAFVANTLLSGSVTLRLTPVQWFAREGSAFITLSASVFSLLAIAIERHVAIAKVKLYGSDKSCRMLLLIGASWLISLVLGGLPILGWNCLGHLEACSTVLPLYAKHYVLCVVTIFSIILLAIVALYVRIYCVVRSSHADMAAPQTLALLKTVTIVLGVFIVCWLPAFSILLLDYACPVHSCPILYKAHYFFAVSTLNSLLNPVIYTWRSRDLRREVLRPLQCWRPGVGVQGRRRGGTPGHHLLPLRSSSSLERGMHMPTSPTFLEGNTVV

Mus musculus = assay: Toxicity in athymic nude mouse xenografted with human MDA-MB-231T cells assessed as body weight loss at 300 mg/kg, po qd for 14 days post implantation measured for 14 days; type: organism-based; parameters: dose 300 mg/kg, route oral; details: in vivo, 336 h
In short: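 Female NCr athymic nude mice bearing mammary fat pad MDA-MB-231T tumors (1 x 10⁶ cells). Dosed orally once daily at 10 mL/kg from fresh solutions. Body weights recorded daily; clinical signs and survival monitored daily.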

[3] = Drug uptake in nu/nu homozygous mouse plasma at 100 mg/kg, po as a solution in 10% EtOH/45% PEG400/water + 1:1 HCl after 4 hrs by HPLC/MS/MS analysis; type: ADME, organism-based; parameters: dose 100 mg/kg, route oral
In short: (§1)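 Female Nu/Nu mice (~8 wk, 20-22 g) given a single 100 mpk oral dose at 10 mL/kg. Vehicles: 10% EtOH/45% or 40% PEG400/water + 1 molar equiv HCl, 10% EtOH/40% PEG400/20% Captisol + HCl, or 10% NMP/90% corn oil. Heparinized blood collected 1 and 4 h post-dose; plasma analysed by HPLC/MS/MS.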

[4] = target: T1, Sphingosine 1-phosphate receptor 1 (Homo sapiens, UniProt P21453); assay: Antagonist activity at S1P1 receptor expressed in HEK293 cells assessed as inhibition of S1P-induced tango beta-arrestin recruitment preincubated for 30 mins prior S1P addition measured after 16 to 18 hrs by luciferase reporter gene assay; type: functional, cell-based
T1 sequence (P21453 whole entry): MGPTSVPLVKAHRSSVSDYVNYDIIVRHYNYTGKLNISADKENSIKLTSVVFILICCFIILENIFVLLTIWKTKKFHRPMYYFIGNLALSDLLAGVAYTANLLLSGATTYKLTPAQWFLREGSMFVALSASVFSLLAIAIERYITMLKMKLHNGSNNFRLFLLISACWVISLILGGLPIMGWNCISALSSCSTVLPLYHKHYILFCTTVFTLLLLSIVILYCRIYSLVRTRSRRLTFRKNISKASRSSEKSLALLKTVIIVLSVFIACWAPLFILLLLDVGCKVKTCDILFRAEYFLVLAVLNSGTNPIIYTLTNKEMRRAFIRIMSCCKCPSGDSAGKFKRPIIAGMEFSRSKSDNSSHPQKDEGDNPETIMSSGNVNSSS

[5] = Antitumor activity against human MDA-MB-231T cells xenografted in athymic nude mouse assessed as tumor growth inhibition at 300 mg/kg, po qd for 14 days post implantation measured for 14 days; type: functional; details: 336 h, read-out: TGI
In short: (§2)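 MDA-MB-231T cells grown in DMEM with 10% FBS. 1 x 10⁶ cells in ice-cold HBSS implanted into the mammary fat pad of female athymic nude (NCr) mice, 5-8 wk. Daily oral dosing at 10 mL/kg, solutions made fresh daily. Tumor weight measured twice weekly; TGI calculated against vehicle and staging-day weights; 2-tailed t-test, p<0.05.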

[6] = target: T1, Sphingosine 1-phosphate receptor 1; assay: Antagonist activity at S1P1 receptor expressed in HEK293 cells assessed as inhibition of S1P-induced cAMP response after 90 mins by spectrophotometry; type: functional, cell-based
[7] = Drug uptake in nu/nu homozygous mouse plasma at 100 mg/kg, po as a solution in 10% EtOH/45% PEG400/water + 1:1 HCl after 1 hr by HPLC/MS/MS analysis; type: ADME, organism-based; parameters: dose 100 mg/kg, route oral; in short: as §1
[8] = target: Sphingosine 1-phosphate receptor 3 (Homo sapiens, UniProt Q99500); assay: Antagonist activity at S1P3 receptor expressed in HEK293 cells assessed as inhibition of S1P-induced tango beta-arrestin recruitment preincubated for 30 mins prior S1P addition measured after 16 to 18 hrs by luciferase reporter gene assay; type: functional, cell-based
Sequence of Sphingosine 1-phosphate receptor 3 (Q99500 whole entry): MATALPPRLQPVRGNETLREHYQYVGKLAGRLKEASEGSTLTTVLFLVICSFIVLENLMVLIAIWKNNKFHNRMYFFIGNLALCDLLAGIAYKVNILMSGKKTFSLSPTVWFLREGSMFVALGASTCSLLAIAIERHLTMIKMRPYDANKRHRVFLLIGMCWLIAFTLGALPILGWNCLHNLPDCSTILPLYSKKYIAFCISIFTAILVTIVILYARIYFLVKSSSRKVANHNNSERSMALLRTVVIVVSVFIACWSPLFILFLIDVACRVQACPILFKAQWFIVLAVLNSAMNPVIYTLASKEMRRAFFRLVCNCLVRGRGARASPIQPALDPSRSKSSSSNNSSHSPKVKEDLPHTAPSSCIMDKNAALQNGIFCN

[9] = Drug uptake in nu/nu homozygous mouse plasma at 100 mg/kg, po as a solution of 10% EtOH/40% PEG400/20% Captisol/water + 1:1 HCl after 4 hrs by HPLC/MS/MS analysis; type: ADME, organism-based; parameters: dose 100 mg/kg, route oral; in short: as §1
[10] = Drug uptake in nu/nu homozygous mouse plasma at 100 mg/kg, po as a solution of 10% EtOH/40% PEG400/20% Captisol/water + 1:1 HCl after 1 hr by HPLC/MS/MS analysis; type: ADME, organism-based; parameters: dose 100 mg/kg, route oral; in short: as §1
[11] = Cmax in overnight fasted cynomolgus monkey at 3 mg/kg, po by HPLC/MS/MS analysis; type: ADME, organism-based, Macaca fascicularis; parameters: dose 3 mg/kg, route oral; details: in vivo
In short: (§3)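 Male cynomolgus monkeys fasted overnight and fed again 4 h post-dose; groups of 3. Dosed 3 mpk intravenously and by oral gavage as a solution in EtOH/PEG400/water (5:45:50). K-EDTA blood taken pre-dose and at 0.08-48 h. Plasma assayed by HPLC/MS/MS; non-compartmental analysis.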

[12] = Half life in overnight fasted cynomolgus monkey at 3 mg/kg, po by HPLC/MS/MS analysis; type: ADME, organism-based, Macaca fascicularis; parameters: dose 3 mg/kg, route oral; details: in vivo; in short: as §3
[13] = AUC (0 to infinity) in overnight fasted CD Sprague-Dawley rat at 3 mg/kg, po by HPLC/MS/MS analysis; type: ADME, organism-based; parameters: dose 3 mg/kg, route oral, time infinity; details: plasma
In short: (§4)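 Female Sprague-Dawley CD rats (9-10 wk, 201-225 g), fasted overnight and fed again 4 h post-dose. Given 3 mpk orally as a solution in EtOH/PEG400/water (5:45:50), n=4. Jugular-catheter blood drawn into heparin at 0.08-144 h (15 time points). Plasma assayed by HPLC/MS/MS; parameters from non-compartmental analysis.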

Cytochrome P450 3A4 = Cytochrome P450 3A4 (Homo sapiens, UniProt P08684); assay: Inhibition of human CYP3A4 using testosterone as substrate by LC/MS/MS analysis; type: ADME
Sequence of Cytochrome P450 3A4 (P08684 whole entry): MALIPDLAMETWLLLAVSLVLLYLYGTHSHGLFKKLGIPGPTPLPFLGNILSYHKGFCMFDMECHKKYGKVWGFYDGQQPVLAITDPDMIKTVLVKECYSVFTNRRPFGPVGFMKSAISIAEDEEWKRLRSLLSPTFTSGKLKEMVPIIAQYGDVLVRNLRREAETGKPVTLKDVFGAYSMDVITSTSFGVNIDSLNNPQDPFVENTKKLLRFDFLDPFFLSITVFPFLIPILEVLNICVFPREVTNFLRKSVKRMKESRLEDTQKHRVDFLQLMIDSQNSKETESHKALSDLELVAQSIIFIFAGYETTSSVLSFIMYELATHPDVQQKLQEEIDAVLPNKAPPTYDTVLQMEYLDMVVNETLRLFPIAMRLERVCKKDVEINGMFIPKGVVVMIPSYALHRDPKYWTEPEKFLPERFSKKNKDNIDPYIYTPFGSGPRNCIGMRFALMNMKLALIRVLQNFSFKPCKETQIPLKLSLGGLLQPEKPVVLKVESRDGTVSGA
In short: (§5)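 Pooled human liver microsomes in 100 mM potassium phosphate, pH 7.4, at 37 °C with 1000 µM NADPH for 15 min. Microsomes 0.15 mg/mL for CYP2C9 and CYP2D6, 0.25 mg/mL for CYP3A4. Inhibitor tested at six concentrations (0.2–50 µM). Reactions quenched with acetonitrile; metabolite measured by LC/MS/MS; IC50 from 4-parameter sigmoidal fit.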

[14] = Drug uptake in nu/nu homozygous mouse plasma at 100 mg/kg, po as a suspension in 10% NMP/corn oil after 4 hrs by HPLC/MS/MS analysis; type: ADME, organism-based; parameters: dose 100 mg/kg, route oral; in short: as §1
Cytochrome P450 2C9 = Cytochrome P450 2C9 (Homo sapiens, UniProt P11712); assay: Inhibition of human CYP2C9 using tolbutamide as substrate by LC/MS/MS analysis; type: ADME; in short: as §5
Sequence of Cytochrome P450 2C9 (P11712 whole entry): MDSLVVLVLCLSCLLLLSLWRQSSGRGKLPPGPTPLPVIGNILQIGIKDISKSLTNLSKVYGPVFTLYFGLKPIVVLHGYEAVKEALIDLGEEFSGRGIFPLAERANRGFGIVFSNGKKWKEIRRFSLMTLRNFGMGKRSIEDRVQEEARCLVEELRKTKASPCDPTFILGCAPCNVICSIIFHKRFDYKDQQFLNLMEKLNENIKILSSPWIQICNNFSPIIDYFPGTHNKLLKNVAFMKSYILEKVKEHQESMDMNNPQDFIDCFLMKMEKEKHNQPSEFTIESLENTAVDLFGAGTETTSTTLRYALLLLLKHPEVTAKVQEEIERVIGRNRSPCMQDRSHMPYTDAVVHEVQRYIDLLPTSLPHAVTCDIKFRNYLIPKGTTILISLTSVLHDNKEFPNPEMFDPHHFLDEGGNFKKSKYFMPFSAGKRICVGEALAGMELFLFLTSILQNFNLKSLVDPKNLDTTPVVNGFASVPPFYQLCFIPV

[15] = Drug uptake in nu/nu homozygous mouse plasma at 100 mg/kg, po as a suspension in 10% NMP/corn oil after 24 hrs by HPLC/MS/MS analysis; type: ADME, organism-based; parameters: dose 100 mg/kg, route oral
Cytochrome P450 2D6 = Cytochrome P450 2D6 (Homo sapiens, UniProt P10635); assay: Inhibition of human CYP2D6 using bufuralol as substrate by LC/MS/MS analysis; type: ADME; in short: as §5
Sequence of Cytochrome P450 2D6 (P10635 whole entry): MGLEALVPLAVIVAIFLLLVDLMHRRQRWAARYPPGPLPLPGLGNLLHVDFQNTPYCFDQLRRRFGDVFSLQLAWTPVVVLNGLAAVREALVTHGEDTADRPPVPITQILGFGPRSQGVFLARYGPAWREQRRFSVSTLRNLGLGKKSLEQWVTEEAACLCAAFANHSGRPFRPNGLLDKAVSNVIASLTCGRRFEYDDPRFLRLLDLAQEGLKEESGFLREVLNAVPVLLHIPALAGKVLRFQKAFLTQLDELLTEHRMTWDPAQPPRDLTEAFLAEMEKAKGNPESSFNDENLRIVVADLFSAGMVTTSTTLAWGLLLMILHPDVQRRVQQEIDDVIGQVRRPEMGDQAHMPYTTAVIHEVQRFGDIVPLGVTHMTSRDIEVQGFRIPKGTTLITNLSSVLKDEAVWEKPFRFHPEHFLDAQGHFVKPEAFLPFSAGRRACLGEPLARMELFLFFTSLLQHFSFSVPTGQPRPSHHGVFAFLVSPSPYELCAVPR

[16] = AUC (0 to infinity) in overnight fasted beagle dog at 3 mg/kg, po by HPLC/MS/MS analysis; type: ADME, organism-based, Canis lupus familiaris; parameters: time infinity, dose 3 mg/kg, route oral; details: plasma
In short: (§6)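 Male beagle dogs fasted overnight and fed again 4 h post-dose; groups of 3. Study design covered 3 mpk IV and PO. Oral dose by gavage at 3 mpk in EtOH/PEG400/water (5:45:50). K-EDTA blood taken pre-dose and at 0.08-48 h. Plasma assayed by HPLC/MS/MS; non-compartmental PK parameters.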

[17] = Oral bioavailability in overnight fasted cynomolgus monkey at 3 mg/kg by HPLC/MS/MS analysis; type: ADME, organism-based, Macaca fascicularis; details: in vivo; in short: as §3
[18] = AUC (0 to infinity) in overnight fasted cynomolgus monkey at 3 mg/kg, po by HPLC/MS/MS analysis; type: ADME, organism-based, Macaca fascicularis; parameters: time infinity, dose 3 mg/kg, route oral; details: plasma; in short: as §3
[19] = Cmax in overnight fasted beagle dog at 3 mg/kg, po by HPLC/MS/MS analysis; type: ADME, organism-based, Canis lupus familiaris; parameters: dose 3 mg/kg, route oral; details: in vivo; in short: as §6
[20] = Oral bioavailability in overnight fasted beagle dog at 3 mg/kg by HPLC/MS/MS analysis; type: ADME, organism-based, Canis lupus familiaris; details: in vivo; in short: as §6
[21] = Half life in overnight fasted beagle dog at 3 mg/kg, po by HPLC/MS/MS analysis; type: ADME, organism-based, Canis lupus familiaris; parameters: dose 3 mg/kg, route oral; details: in vivo; in short: as §6
[22] = Cmax in overnight fasted CD Sprague-Dawley rat at 3 mg/kg, po by HPLC/MS/MS analysis; type: ADME, organism-based; parameters: dose 3 mg/kg, route oral; details: in vivo; in short: as §4
[23] = Half life in overnight fasted CD Sprague-Dawley rat at 3 mg/kg, po by HPLC/MS/MS analysis; type: ADME, organism-based; parameters: dose 3 mg/kg, route oral; details: in vivo; in short: as §4
[24] = Oral bioavailability in overnight fasted CD Sprague-Dawley rat at 3 mg/kg by HPLC/MS/MS analysis; type: ADME, organism-based; details: in vivo
[25] = Antitumor activity against human MDA-MB-231T cells xenografted in athymic nude mouse assessed as tumor growth inhibition at 100 mg/kg, po qd for 14 days post implantation measured for 14 days; type: functional; details: 336 h, read-out: TGI; in short: as §2
[26] = Drug uptake in nu/nu homozygous mouse plasma at 100 mg/kg, po after 4 hrs by HPLC/MS/MS analysis; type: ADME, organism-based; parameters: dose 100 mg/kg, route oral; in short: as §1
[27] = Drug uptake in nu/nu homozygous mouse plasma at 100 mg/kg, po after 1 hr by HPLC/MS/MS analysis; type: ADME, organism-based; parameters: dose 100 mg/kg, route oral; in short: as §1

O=C(Cc1cnc[nH]1)N[C@@H](COCc1ccccc1)C(=O)Nc1ccc(Oc2ccc(Cl)cc2)cc1
metabolised at 0.5 h, 15 µM [1]: 9%
IC50 [2]: > 10000 nM
Activity (Mus musculus): Non-toxic
concentration at 4 h [3]: 11 µM
IC50 [4]: 221 nM
inhibition in vivo at 300 mg/kg [5]: 45%
IC50 [6]: 32 nM
concentration at 1 h [7]: 11 µM
IC50 [8]: > 10000 nM

O=C(Cc1c[nH]cn1)N[C@@H](COCc1ccccc1)c1nc2cc(Oc3ccc(F)cc3)ccc2[nH]1
concentration at 4 h [9]: 2.7 µM
concentration at 1 h [10]: 18.7 µM
IC50 [6]: 239 nM

O=C(Nc1ccc(Oc2ccc(F)cc2)cc1)[C@@H]1C[C@@H](Cc2ccc(F)cc2)CN1C(=O)Cn1ccnn1
Cmax [11]: 1.5 µM
half-life [12]: 6.4 h
AUC(0-inf) [13]: 108 µM·h
IC50 [2]: > 10000 nM
IC50 (Cytochrome P450 3A4): > 20000 nM
concentration at 4 h [14]: 16.7 µM
IC50 (Cytochrome P450 2C9): 17300 nM
concentration at 24 h [15]: 4.7 µM
IC50 (Cytochrome P450 2D6): 20300 nM
AUC(0-inf) [16]: 108 µM·h
bioavailability [17]: 45.7%
AUC(0-inf) [18]: 16.7 µM·h
Cmax [19]: 5.4 µM
IC50 [4]: 26 nM
IC50 [6]: 5.8 nM
bioavailability [20]: 99.9%
half-life [21]: 34 h
Cmax [22]: 3.2 µM
half-life [23]: 22.5 h
IC50 [8]: > 10000 nM
bioavailability [24]: 76.4%
inhibition in vivo at 100 mg/kg [25]: 43%

CN(CC(=O)NC(COCc1ccccc1)C(=O)Nc1ccc(Oc2ccccc2)cc1)C(=O)c1ccccc1 (racemic)
concentration at 4 h [26]: < 0.019 µM
metabolised at 0.5 h, 15 µM [1]: 89%
IC50 [2]: > 10000 nM
IC50 [4]: 2800 nM
concentration at 1 h [27]: < 0.019 µM
IC50 [6]: 718 nM
IC50 [8]: > 10000 nM
